Test [1] has as its system Hepatocyte. In words: Hepatoprotective activity in ddY mouse primary cultured hepatocytes assessed as inhibition of D-galactosamine-induced cytotoxicity after 44 hrs by MTT assay. The test is classed as functional, cell-based. Put shortly:
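Hepatocytes isolated from male ddY mice (30–35 g) by collagenase perfusion; 4 × 10^4 cells/well in William's E with 10% FBS, pre-cultured 4 h at 37 °C, 5% CO2, then 44 h with D-GalN (2 mM) ± sample. MTT (4 h); formazan in isopropanol/0.04 M HCl, OD 570 nm (ref 655 nm). Inhibition % = (sample − control)/(normal − control) × 100.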
For orientation: Tetrazolium dyes change colour on reduction, which living cells bring about.

Test [2] has as its system L929. The test is described as follows: Cytoprotective activity in mouse L929 cells assessed as inhibition of TNF-alpha-induced cytotoxicity after 44 hrs by MTT assay. The test is classed as functional, cell-based. The following applies: L929, 44 h. Put shortly:
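L929 cells kept in MEM with 10% FBS and non-essential amino acids at 37 °C, 5% CO2; seeded 3 × 10^4 cells/well, exposed 44 h to TNF-α (20 ng/mL) with or without sample (DMSO, final 0.5%). Viability by MTT: formazan dissolved in acidic isopropanol, OD 570 nm (ref 655 nm). Inhibition % = (sample − control)/(normal − control) × 100.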

Test [3] concerns Mus musculus. The test is described as follows: Hepatoprotective activity against D-galactosamine/lipopolysaccharide-induced liver injury in ddY mouse assessed as inhibition of increase in sAST level at 25 mg/kg, po administered 1 hr before D-GalN/LPS challenge measured after 10 hrs. The test is classed as functional. Put shortly:
(§1)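 Male ddY mice (25–30 g), fasted 20 h. Sample suspended in 5% gum arabic, given orally at 10 mL/kg 1 h before i.p. D-GalN (350 mg/kg) plus LPS (10 μg/kg) in saline. Vehicle controls dosed alike. Blood from infraorbital venous plexus at 10 h; sAST and sALT by Reitman–Frankel method. Hydrocortisone as reference.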

Test [4] has as its system Mus musculus. The test is described as follows: Hepatoprotective activity against D-galactosamine/lipopolysaccharide-induced liver injury in ddY mouse assessed as inhibition of increase in sAST level at 100 mg/kg, po administered 1 hr before D-GalN/LPS challenge measured after 10 hrs. It is filed as functional. Put shortly:
as §1

The subject of test [5] is Mus musculus. In words: Hepatoprotective activity against D-galactosamine/lipopolysaccharide-induced liver injury in ddY mouse assessed as inhibition of increase in sALT level at 25 mg/kg, po administered 1 hr before D-GalN/LPS challenge measured after 10 hrs. The test is classed as functional. Put shortly: as §1
For test [6], the system named is Mus musculus. In words: Hepatoprotective activity against D-galactosamine/lipopolysaccharide-induced liver injury in ddY mouse assessed as inhibition of increase in sALT level at 100 mg/kg, po administered 1 hr before D-GalN/LPS challenge measured after 10 hrs. The test is classed as functional. Put shortly: as §1
Test [7] relates to Peritoneal macrophage cell. In words: Inhibition of LPS-induced nitric oxide production in ddY mouse peritoneal macrophages. The test is classed as functional, cell-based.
In test [8] the test system is Peritoneal macrophage cell. In words: Inhibition of LPS-induced TNFalpha production in ddY mouse peritoneal macrophages. It is filed as functional, cell-based. Put shortly:
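Thioglycollate-elicited peritoneal macrophages from male ddY mice, 5 × 10^5 cells/well in RPMI 1640 with 5% FBS, 1 h pre-culture, nonadherent cells washed off. Compound (DMSO, final 0.5%) added 10 min before LPS (medium containing 10 μg/mL), 4 h incubation; TNF-α in medium by ELISA.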

The test system of test [9] is Mus musculus. The test is described as follows: Hepatoprotective activity against D-galactosamine/lipopolysaccharide-induced liver injury in ddY mouse assessed as inhibition of increase in sAST level at 10 mg/kg, po administered 1 hr before D-GalN/LPS challenge measured after 10 hrs. It is filed as functional. Put shortly: as §1
Test [10] concerns Mus musculus. In words: Hepatoprotective activity against D-galactosamine/lipopolysaccharide-induced liver injury in ddY mouse assessed as inhibition of increase in sALT level at 10 mg/kg, po administered 1 hr before D-GalN/LPS challenge measured after 10 hrs. It is filed as functional. Put shortly:
as §1

Broadly, the IC50 is the point on the concentration scale where inhibition reaches its midpoint. What is called inhibition in vivo is how much of the control response was suppressed.

Turning to `C[C@@H]1O[C@@H](O[C@@H]2[C@@H](O)[C@H](OCCc3ccc(O)c(O)c3)O[C@H](CO)[C@H]2OC(=O)/C=C/c2ccc(O)c(O)c2)[C@H](O)[C@H](O)[C@H]1O` [ACETOSIDE], the IC50 is 4.6 µM in test [1], 17.8 µM in test [2], greater than 100 µM in test [7] and greater than 100 µM in [8]. The inhibition in vivo at 25 mg/kg amounted to 51.3% in test [3] and 44.4% in test [5]. The inhibition in vivo at 100 mg/kg came to 68.5% in [4] and 59.5% in test [6].

With `C[C@H]1O[C@H](O[C@@H]2[C@@H](O)[C@H](OCCc3ccc(O)c(O)c3)O[C@H](CO[C@H]3O[C@@H](CO)[C@H](O)[C@@H](O)[C@@H]3O)[C@H]2OC(=O)/C=C/c2ccc(O)c(O)c2)[C@@H](O)[C@@H](O)[C@@H]1O` [ECHINACOSIDE], the IC50 was 10.2 µM in test [1], 31.1 µM in test [2], greater than 100 µM in test [7] and greater than 100 µM in test [8]. Moreover, the inhibition in vivo at 25 mg/kg in test [3] amounted to 61.2%; in [5], 43.8%. Moreover, the inhibition in vivo at 100 mg/kg in test [4] turned out to be 66.7%; in test [6] it was 52%.

For `C[C@]12CCC(=O)C=C1CC[C@@H]1[C@@H]2[C@@H](O)C[C@@]2(C)[C@H]1CC[C@]2(O)C(=O)CO` [HYDROCORTISONE], the inhibition in vivo at 10 mg/kg in [9] is 94.2%; in test [10] it was 97.7%.

Regarding `C[C@@H]1O[C@@H](O[C@@H]2[C@@H](O)[C@H](OCCc3ccc(O)c(O)c3)O[C@H](COC(=O)/C=C/c3ccc(O)c(O)c3)[C@H]2O)[C@H](O)[C@H](O)[C@H]1O` [ISOACTEOSIDE], the IC50 in test [1] was 5.3 µM; in test [2], 22.7 µM; in test [7], greater than 100 µM; in test [8], greater than 100 µM. Besides, the results for the inhibition in vivo at 25 mg/kg in test [3] and in test [5] were 46.1% and 40.2%, respectively. Moreover, the inhibition in vivo at 100 mg/kg turned out to be 70.9% in test [4] and 58.7% in [6].

Consider `COc1cc(C2Oc3cc([C@H]4Oc5cc(O)cc(O)c5C(=O)[C@@H]4O)ccc3OC2CO)ccc1O` (stereo partly drawn) [SILIBININ], for which the half-maximal inhibitory concentration (IC50) in [1] came out at 38.8 µM; in test [2] it was 60.4 µM.
